Active and inactive are the calls of the source. No cut-off for these calls is given here.
Tests used:
[1] = system: CNE-2; assay: Antitumor activity against human CNE-2 cells xenografted in nu/nu mouse assessed as inhibition of tumor growth at 1 mg/kg, ip for 32 days; format: functional, organism-based; details: time 32.0 day
[2] = system: CNE-2; assay: Induction of apoptosis in human CNE-2 cells assessed as necrosis cells level at 50 nM incubated for 12 hrs by Annexin-V/FITC staining based FACS analysis (reference value: 1.45%); format: cell-based; details: cne-2, 12 h, 0.05 µM
[3] = system: CNE-2; assay: Induction of apoptosis in human CNE-2 cells assessed as early apoptosis cells level at 100 nM incubated for 12 hrs by Annexin-V/FITC staining based FACS analysis (reference value: 1.45%); format: cell-based; details: cne-2, 12 h, 0.1 µM
[4] = system: CNE-2; assay: Antitumor activity against human CNE-2 cells xenografted in nu/nu mouse assessed as induction of tumor size shrinkage at 1 mg/kg, po for 32 days; format: functional, organism-based; details: time 32.0 day
[5] = biological target: Heat shock protein HSP 90-beta (Homo sapiens, UniProt P08238); assay: Inhibition of HSP90-beta (unknown origin) expressed in Escherichia coli BL21 assessed as reduction in ATPase activity in presence of PEP, NADH and ATP by pyruvate kinase/lactic dehydrogenase based coupled enzyme assay
[6] = system: CNE-2; assay: Induction of apoptosis in human CNE-2 cells overexpressing HSP90 assessed as viable cells level at 70 nM incubated for 12 hrs by Annexin-V/FITC staining based FACS analysis (reference value: 93.2%); format: cell-based; details: read-out: Activity
[7] = Binding affinity to HSP90-alpha T184G mutant (unknown origin) expressed in Escherichia coli BL21 by SPR assay; set-up: species or system Homo sapiens
How it was run: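 SPR on a Biacore T200 at 25 °C with running buffer PBST (PBS pH 7.4, 0.005% Tween-20). Protein at 20 μg/mL in 10 mM sodium acetate pH 5.0 was immobilized on a CM5 chip, which was equilibrated overnight in PBST. Inhibitor serially diluted from 10 μM was injected at 30 μL/min with 120 s contact and 120 s dissociation.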

Heat shock protein HSP 90-beta, sequence (P08238 whole entry): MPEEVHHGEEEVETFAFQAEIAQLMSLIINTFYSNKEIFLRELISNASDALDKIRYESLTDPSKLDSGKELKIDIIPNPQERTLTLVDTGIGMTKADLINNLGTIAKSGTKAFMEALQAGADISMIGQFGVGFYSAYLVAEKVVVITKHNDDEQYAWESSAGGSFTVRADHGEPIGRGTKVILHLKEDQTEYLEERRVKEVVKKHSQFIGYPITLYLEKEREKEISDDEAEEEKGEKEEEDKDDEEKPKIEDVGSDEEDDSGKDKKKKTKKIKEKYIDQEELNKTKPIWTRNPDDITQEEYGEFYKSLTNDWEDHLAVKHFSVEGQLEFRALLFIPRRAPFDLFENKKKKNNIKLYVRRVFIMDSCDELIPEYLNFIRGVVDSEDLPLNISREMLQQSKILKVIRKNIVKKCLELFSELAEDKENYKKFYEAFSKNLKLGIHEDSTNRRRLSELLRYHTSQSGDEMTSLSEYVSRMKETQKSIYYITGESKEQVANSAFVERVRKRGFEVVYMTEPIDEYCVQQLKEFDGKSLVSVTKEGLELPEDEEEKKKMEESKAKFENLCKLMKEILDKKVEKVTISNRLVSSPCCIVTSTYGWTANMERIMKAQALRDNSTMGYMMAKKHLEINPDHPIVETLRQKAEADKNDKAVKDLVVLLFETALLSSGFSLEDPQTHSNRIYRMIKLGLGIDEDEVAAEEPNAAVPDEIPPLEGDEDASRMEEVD

CC(C)(C)c1ccc(Cn2cc(-c3cc(O)c(O)c(O)c3)nn2)cc1
TGI [1]: Active
Activity [2]: 0.37%
Activity [3]: 6.22%
Activity [4]: Active
IC50 [5]: 0.18 µM
viability at 0.07 µM [6]: 94%
Kd [7]: 81.4 µM

Source: ChEMBL document CHEMBL4706684, “Discovering High Potent Hsp90 Inhibitors as Antinasopharyngeal Carcinoma Agents through Fragment Assembling Approach” (J Med Chem, 2021)
